IMP-1 inh-1: blocks Pseudomonas aeruginosa IMP-1 metallo-beta-lactamase; 290,000 compounds, 0.45% hits; inhibition, % at 5.6 µM; purified IMP-1, nitrocefin hydrolysis, epi-absorbance fluorescence; AID 1556;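 active = inhibition above the mean plus 3 SD of all compounds in the same screening run, cut at about 4.5% in these data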;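 also: 0% = IMP-1 with DMSO and 100% = DMSO wells lacking enzyme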
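Test system: recombinant IMP-1 enzyme, purified / Medium: HEPES buffer pH 7.1 with ZnSO4 and Brij 35 / Doses: single dose, 5.6 µM / Times: 25 °C, 15 min preincubation, 25 min reaction / Detection: Epi-absorbance via hydrolysed-nitrocefin quenching of white-plate fluorescence, 480/530 nm, EDTA stop / Evaluation: percent inhibition from optical density relative to buffer-blank wells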
DNA FID counter: fluorescent intercalator displacement, NS3 helicase counter-screen. DNA fluorescent intercalator displacement, fluorescence. inhibition, % at 7.9 µM. 290,000 compounds, 0.17% hits. AID 1845; in the data active = inhibition above about 37%;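 also: 0% = vehicle and 100% = reference compound; higher means more ethidium bromide displaced from hairpin DNA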
RAD54 inh: blocks human RAD54 Holliday junction branch migration; Q92698; FAM/BHQ fluorescence; inhibition, % at 10.4 µM; 360,000 compounds, 0.14% hits; AID 602329;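 active = mean normalized replicate activity at least 40 and at least half of replicates scoring 40 or more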;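 also: 0% = median of neutral control wells and 100% = median of positive control wells; inhibitors cause a drop in the FAM fluorescence signal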
Target sequence (Q92698 whole entry, looked up): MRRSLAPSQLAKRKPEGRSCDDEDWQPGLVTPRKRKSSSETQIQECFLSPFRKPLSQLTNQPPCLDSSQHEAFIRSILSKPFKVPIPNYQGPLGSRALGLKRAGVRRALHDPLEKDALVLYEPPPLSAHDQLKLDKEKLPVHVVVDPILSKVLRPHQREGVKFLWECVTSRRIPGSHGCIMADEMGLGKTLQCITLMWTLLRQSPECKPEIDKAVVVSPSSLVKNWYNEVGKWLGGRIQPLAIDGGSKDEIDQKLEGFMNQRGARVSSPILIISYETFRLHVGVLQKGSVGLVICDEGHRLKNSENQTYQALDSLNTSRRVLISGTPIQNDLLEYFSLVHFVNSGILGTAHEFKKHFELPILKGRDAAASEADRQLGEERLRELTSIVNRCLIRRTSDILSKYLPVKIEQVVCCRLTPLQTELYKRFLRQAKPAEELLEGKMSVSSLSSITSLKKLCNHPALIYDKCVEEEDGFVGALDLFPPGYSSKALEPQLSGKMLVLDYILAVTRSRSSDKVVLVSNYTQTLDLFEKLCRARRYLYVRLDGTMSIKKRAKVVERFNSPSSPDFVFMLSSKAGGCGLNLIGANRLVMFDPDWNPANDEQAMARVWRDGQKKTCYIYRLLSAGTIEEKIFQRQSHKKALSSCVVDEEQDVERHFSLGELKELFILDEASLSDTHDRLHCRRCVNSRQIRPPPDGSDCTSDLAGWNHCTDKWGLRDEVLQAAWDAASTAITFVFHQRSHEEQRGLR
VIM-2 inhibitor: blocks Pseudomonas aeruginosa VIM-2 metallo-beta-lactamase; AID 1527; purified VIM-2, nitrocefin hydrolysis, epi-absorbance fluorescence; inhibition, % at 5.6 µM; 290,000 compounds, 0.89% hits;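 active = inhibition above the mean of all tested compounds plus 3 SD, cutoff set per screening run, cut at about 7.5% in these data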;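 also: red hydrolysis product quenches plate fluorescence so inhibitors raise well fluorescence; 0% = enzyme with DMSO and 100% = DMSO without enzyme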
PvdQ acylase: blocks Pseudomonas aeruginosa PvdQ acylase activity; inhibition, % at 10 µM; 340,000 compounds, 0.063% hits; purified PvdQ acylase, fluorescence plate reader; in the data active = inhibition above about 30%, passing the limit was not always enough;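 also: 0% = vehicle neutral wells and 100% = reference inhibitor wells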
IMP-1 inh-2: blocks IMP-1 metallo-beta-lactamase in VIM-2 selectivity screen. shares compounds with VIM-2 inhibitor. purified IMP-1, nitrocefin hydrolysis, epi-absorbance fluorescence. inhibition, % at 5.6 µM. 1,300 tested, under 10 active; call rule not given here;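 also: 0% = enzyme with vehicle and 100% = vehicle without enzyme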
VIM-2 FRET inh: counter-screen for VIM-2 inhibitors: epi-absorbance artifacts via FRET | shares compounds with VIM-2 inhibitor | purified VIM-2, CCF2 FRET substrate hydrolysis | inhibition, % at 5.6 µM | 1,300 compounds, 23% hits | AID 1857;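 active = inhibition above the mean of all tested compounds plus 3 SD, cut at about 19% in these data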;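 also: 0% = VIM-2 plus DMSO and 100% = no enzyme wells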
TEM-1 inh: selectivity counter-screen for VIM-2 inhibitors: E. coli TEM-1 inhibitors | inhibition, % at 5.6 µM | Purified TEM-1, nitrocefin hydrolysis, epi-absorbance fluorescence | shares compounds with VIM-2 inhibitor | 1,300 compounds, 3% hits;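 active = inhibition above that campaign's mean inhibition plus 3 SD, cut at about 0.46% in these data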;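 also: 0% = TEM-1 with DMSO and 100% = TEM-1 with 100 µM potassium clavulanate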
VIM-2 inh conf: confirmation of P. aeruginosa VIM-2 metallo-beta-lactamase inhibitors; shares compounds with VIM-2 inhibitor; purified VIM-2, nitrocefin hydrolysis, epi-absorbance; inhibition, % at 5.6 µM; 1,300 compounds, 96% hits;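 active = inhibition of the VIM-2 beta-lactamase enzyme above about 11% from the earlier first-round screen, limit read from the data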;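 also: 0% = VIM-2 with DMSO and 100% = buffer wells without enzyme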
* marks the source's active call; other numbers are inactive results; i = inactive; x = no result given. This is a sample that favours compounds with a hit; in the whole collection about 1% have one here.

SMILES	IMP-1 inh-1	DNA FID counter	RAD54 inh	VIM-2 inhibitor	PvdQ acylase	IMP-1 inh-2	VIM-2 FRET inh	TEM-1 inh	VIM-2 inh conf
CCn1c(SC)nnc1-c1nn(-c2ccccc2)ccc1=O	1.1	-9.8	8.3	0.5	7.9	x	x	x	x
COC(=O)Nc1sccc1C(=O)Nc1sccc1C(=O)OC	-3.0	4.5	1.7	-2.6	3.7	x	x	x	x
CC(Oc1ccc2c3c(c(=O)oc2c1)CCC3)C(=O)NCc1ccccn1 (stereo not given)	0.2	-9.3	6.4	20.7*	-3.4	-2.3	3.0	-4.5	28.9*
O=C(COc1cc2oc(=O)c3c(c2cc1Cl)CCC3)NCCCn1ccnc1	-1.6	9.2	15.5	29.5*	1.8	-2.2	-5.0	-6.1	44.1*
Cc1cc(NCC2CCCO2)n2c(nc3ccccc32)c1C#N (stereo not given)	-2.4	-7.2	1.2	12.6*	-1.2	-2.5	-9.0	-4.3	38.5*
COCC(=O)N1[C@H](CO)[C@H]2c3ccccc3N(C(=O)c3cccc(OC)c3)C[C@H]21	x	x	-32.3	x	x	x	x	x	x
Cc1nn(CCc2n[nH]c(=S)n2-c2cccc(Cl)c2)c(C)c1[N+](=O)[O-]	-5.9	-8.7	-2.1	17.2*	-9.6	-2.5	47.8*	-6.5	29.9*
COc1cccc(NC(=O)N(C)C[C@@H]2Oc3ncc(C#Cc4ccc(F)cc4)cc3C(=O)N([C@H](C)CO)C[C@@H]2C)c1	x	x	-0.4	x	x	x	x	x	x
CN(Cc1ccccc1)CC1CC(c2ccccc2)OC(c2ccc(NC(=O)CCCCCCC(=O)O)cc2)O1 (stereo not given)	x	x	-3.9	x	x	x	x	x	x
Cc1c(OCC(=O)NCCN2CCOCC2)ccc2c(-c3ccccc3)cc(=O)oc12	-2.4	-6.2	-12.7	-0.6	-2.1	x	x	x	x
COc1ccc(N2CCc3c(C)nc4c(OC)cc(OC)cc4c32)cc1	-2.2	10.2	x	14.6*	-7.3	-5.3	-23.3	-6.0	22.0*
COC(=O)c1sc(-c2ccc(Cl)cc2)cc1N	-2.4	-0.9	-10.4	-3.6	-8.8	x	x	x	x
CC(C)NC(=O)Nc1ccc2c(c1)C(=O)N([C@@H](C)CO)C[C@H](C)[C@@H](CN(C)C(=O)c1ccccc1)OCCCC[C@@H](C)O2	x	x	-3.1	x	x	x	x	x	x
O=C(CCC(=O)c1cccs1)NC(c1ccccc1)c1ccccc1	-1.2	-8.2	12.5	0.4	-20.9	x	x	x	x
CCCC[C@@H](CNC)NC[C@H](Cc1ccc(O)cc1)NCCc1ccc(OCC)cc1	0.8	34.8	13.8	66.9*	-3.3	-3.0	-3.3	-6.2	70.2*
O=C(Cc1ccc(-n2c(=O)c3ccccc3n(Cc3ccccc3F)c2=O)cc1)NCC1CCCO1 (stereo not given)	-3.3	-28.9	8.8	-2.4	-16.4	x	x	x	x
C[C@H]1CCCCO[C@H](CN(C)C(=O)Cc2ccccc2)[C@@H](C)CN([C@@H](C)CO)C(=O)c2cc(NC(=O)CCC(F)(F)F)ccc2O1	x	x	-2.0	x	x	x	x	x	x
CNC[C@@H]1OCCCC[C@H](C)Oc2ccc(NC(=O)NC(C)C)cc2C(=O)N([C@H](C)CO)C[C@H]1C	x	x	-2.9	x	x	x	x	x	x
CC1(C)CC(NC(=O)COc2cc3oc(=O)c4c(c3cc2Cl)CCC4)CC(C)(C)N1	0.2	23.8	x	33.9*	-9.4	-1.8	0.9	-6.6	41.2*
O=C(O)C(C(=O)O)=C1C2CC3CC(C2)CC1C3	-2.6	2.9	x	38.5*	-14.6	-0.7	63.7*	-3.2	48.3*
C[C@@H]1CCCCO[C@@H](CN(C)C(=O)CCCN(C)C)[C@H](C)CN([C@H](C)CO)C(=O)c2cc(NC(=O)NC3CCCCC3)ccc2O1	x	x	8.6	x	x	x	x	x	x
CCOC(=O)c1cnc(-n2nc(C)cc2C)nc1Nc1ccccc1OC	-4.6	-3.8	x	-1.5	x	x	x	x	x
C[C@H]1CCCCO[C@@H](CN(C)S(=O)(=O)c2ccc(F)cc2)[C@@H](C)CN([C@@H](C)CO)C(=O)c2cc(NC(=O)Nc3ccccc3)ccc2O1	x	x	-2.5	x	x	x	x	x	x
CO[C@H]1CN(C)C(=O)c2cc(NC(=O)C3CCOCC3)ccc2OC[C@@H](C)N(Cc2nccs2)C[C@H]1C	x	x	-0.4	x	x	x	x	x	x
Cc1c(OCC(=O)NCCN2CCOCC2)ccc2c1oc(=O)c1ccccc12	-2.0	6.5	21.7	27.8*	-17.6	-1.8	1.2	-13.1	37.7*
SMILES	IMP-1 inh-1	DNA FID counter	RAD54 inh	VIM-2 inhibitor	PvdQ acylase	IMP-1 inh-2	VIM-2 FRET inh	TEM-1 inh	VIM-2 inh conf
CCc1cc(=O)oc2cc(OCC(=O)NCCCn3ccnc3)c(Cl)cc12	-1.2	-7.0	-5.5	23.6*	3.5	-2.7	-6.6	-5.2	34.6*
CO[C@@H]1CN(C)C(=O)c2ccc(NC(=O)C3CCOCC3)cc2OC[C@H](C)N(Cc2cccnc2)C[C@@H]1C	x	x	5.6	x	x	x	x	x	x
O=[N+]([O-])c1cc(CN2CCN(c3cccc(C(F)(F)F)c3)CC2)c2cccnc2c1O	-4.0	-5.5	x	34.9*	-9.1	-3.4	1.8	-6.7	14.7*
CN1c2ccc(-c3ccccc3F)cc2[C@H]2[C@H](CCN2C(=O)c2ccccn2)[C@@H]1CO	x	x	-1.1	x	x	x	x	x	x
COCCCNc1c2c3c(cccc3[nH]c1=O)C(=O)c1ccccc1-2	-3.1	2.0	i	34.4*	4.6	72.9*	4.4	137.4*	87.4*
COC(=O)C[C@@H]1C[C@H]2c3cc(NC(=O)NC4CCCCC4)ccc3O[C@H]2[C@H](CO)O1	x	x	5.9	x	x	x	x	x	x
O=C(CSc1nnc(NC(=O)c2ccccc2F)s1)NCc1ccc(F)cc1	-0.5	-11.8	10.6	37.9*	-18.7	-2.7	61.2*	-6.2	44.3*
Cc1cccc(-n2c(C)n[nH]c2=S)c1C	-3.5	-4.2	-7.9	12.2*	-5.6	-3.6	39.9*	-6.0	23.5*
O=C(O)c1ccccc1C(=O)c1cccc2ccccc12	-2.5	-0.8	2.9	30.6*	-11.7	-3.2	54.4*	-5.0	35.2*
C/C=C/c1ccc2c(c1)[C@H]1[C@H](CCN1C(=O)Cc1cccnc1)[C@@H](CO)N2C	x	x	-19.8	x	x	x	x	x	x
CCOc1ccc(-c2nnc(-c3ccncc3)o2)cc1OCC	-1.0	-19.3	x	23.8*	1.6	-2.7	-4.2	-3.8	31.2*
CN(C)c1ccc(-c2sc(Nc3ccccc3)n[n+]2-c2ccc(F)cc2)cc1	0.1	-13.3	-15.0	-2.1	-7.1	x	x	x	x
Oc1ccc(C2=Nn3c(nnc3-c3ccco3)SC2)cc1O	-1.7	3.2	x	16.3*	-6.4	-3.8	-2.5	-9.3	27.9*
C=CCn1c2ccccc2c2nnc(SCCN3CCCCC3)nc21	-1.7	-0.2	22.6	18.5*	-11.0	-3.5	4.1	-7.6	22.4*

Compound activity (PubChem)
